Paper PMC6140336 (Cell, 2018)

Experiments:
[1] = test system: TCR55-transduced 58−/− T cells; assay: IL-2 ELISA, TCR55-transduced cell line; type: cell-based, murine; conditions: peptide-pulsed KG-1 APCs or OKT3, 24 hrs, result in words
Method in brief: (§1)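 58−/− cells carrying the TCR were rested overnight in complete RPMI. KG-1 APCs were pulsed with peptide for 2 h or overnight at 37 °C, washed, and mixed 1:1 with the T cells for 24 hrs at 37 °C. Secreted mouse IL-2 was measured by sandwich ELISA (avidin-HRP, TMB, H3PO4 stop) read at 450 and 570 nm. Biological and technical triplicates.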

[2] = test system: TCR589-transduced 58−/− T cells; assay: IL-2 ELISA, TCR589-transduced cell line; type: cell-based, murine; conditions: peptide-pulsed KG-1 APCs or OKT3, 24 hrs, result in words
Method in brief: as §1

[3] = test system: SKW3 T cells expressing TCR55; assay: pERK1/2 phospho-flow cytometry, TCR55 cells; type: cell-based, human; conditions: peptide-pulsed KG-1 cells or OKT3, 15 minutes, result in words
[4] = test system: SKW3 T cells expressing TCR589; assay: pERK1/2 phospho-flow cytometry, TCR589 cells; type: cell-based, human; conditions: peptide-pulsed KG-1 cells or OKT3, 15 minutes, result in words
Method in brief: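 SKW3 cells were rested overnight. Peptide-pulsed KG-1 cells (2 h) were washed and mixed 1:1 with them (125,000 each), then co-cultured 15 min at 37 °C. Cells were fixed in 4% PFA then Cytofix (30 min, 37 °C), permeabilised in ice-cold methanol or Perm Buffer III, and stained 1 h at RT with anti-pERK1/2 (1:50) and anti-CD3. Mean pERK MFI of CD3+ cells by flow. Biological and technical triplicates.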

“OKT3: anti-CD3 antibody (clone OKT3), non-specific TCR stimulus” was tested, and the IL-2 secretion [1] was “responded similarly”, the IL-2 secretion [2] was “responded similarly” and the “ERK1/2 phosphorylation (pERK)” value [3] was “robust ERK1/2 phosphorylation”. The “ERK1/2 phosphorylation (pERK)” value [4] was “robust ERK1/2 phosphorylation”.
